Marks after values point to notes of the source that are not given here.
Assays:
U87 cells = test: Annexin V apoptosis by flow cytometry; format: cell-based, human; conditions: 24 h
In short: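 U87 cells in 12-well plates, cultured overnight, then exposed 24 h to test compound (6.3 μM), an EGFR inhibitor (13.3 μM) or both. Floating and attached cells were pooled and stained with Annexin V-FITC (10 μg/ml) in HEPES-buffered saline (pH 7.4) with Ca2+ and Mg2+. Flow cytometry at 5000 events/sample. Reported as mean ± S.D. of three experiments.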

p-Erk [1] = test: p-Erk in U87 cells by western blot / MSD assay; format: cell-based, human
In short: (§1)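 U87 cells received increasing test compound concentrations for 1 h, or 6.3 μM over a time course. Phospho- and total Akt/Erk were measured by western blot or MSD multispot immunoassay, loading 20 μg (Akt) or 5 μg (Erk) lysate in duplicate. Plates were incubated overnight at 4°C, then detection antibody for 2 h at room temperature. Signals were background-corrected; phospho/total percentage expressed relative to control.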

P70S6K phosphorylation = test: Western blot of phosphorylated P70S6K in U87 cells; format: cell-based, human; conditions: 6.3 μM, 1 h, mean ± S.D.
In short: (§2)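 U87 cells in DMEM with 10% FBS at 37°C, 5% CO2, grown on 10 cm plates and exposed to test compound for 1 h. Lysed on ice in buffer containing PMSF, phosphatase and protease inhibitors; 20 μg protein run on SDS-PAGE and blotted to PVDF. Detected with IRDye/Alexa 680 secondaries and quantified by Odyssey imaging against total protein and β-actin, relative to control. Blots repeated at least three times.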

[2] = tested on: p-Akt in intracerebral U87 brain tumors; test: In vivo pharmacodynamics: p-Akt in brain tumor; set-up: species or system mouse; conditions: for p-Akt nadir, of control: within 30 min
In short: (§3)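 NIH Swiss nude mice carried U87 cells (10^6 in 10 μl PBS) implanted stereotactically into the caudate putamen. Test compound was given as an IV tail-vein bolus of 5 or 25 mg/kg, or 25 mg/kg 1 h after oral EGFR inhibitor (200 mg/kg). Tumours were collected from 5 min to 10 h (17 h with co-dosing) and lysed at 20 μl buffer/mg. Phospho/total Akt and Erk were measured by MSD as percent of control, at least three mice per time point. ABEC was reported in %-h.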

Akt = test: Biochemical kinase screen
p-C-Raf S259 = test: Western blot of p-C-Raf S259 in U87 or U87PTEN cells; format: cell-based, human; conditions: 6.3 μM, 1 h
In short: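 U87 or PTEN-expressing U87 cells in 6-well plates were pretreated 1 h with vehicle, 50 μM LY294002 or 1 μM wortmannin. Test compound was then added at 6.3 μM for 1 h. Lysates (20 μg protein) were resolved by SDS-PAGE, transferred to PVDF, blocked in 5% milk and immunoblotted.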

[3] = In vivo pharmacokinetics in mice bearing intracerebral U87 tumors; set-up: species or system mouse; conditions: for AUC / Kp / Tmax / clearance / Vd / half-life: NIH Swiss nude, mouse, iv; for Kp: Pbt (brain tumor partition coefficient, AUCbt/AUCp); for clearance: CL; for Vd: Vss; for half-life: t½; for peak concentration in brain: at 5 min
In short: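 Same intracerebral U87 nude-mouse model, single IV tail-vein bolus of 5 or 25 mg/kg. Plasma, normal brain and tumour were taken from 3–4 mice per time point (5 min–10 h). Tissues were saline-rinsed and homogenised 20% w/w in water. Samples (10 μl) were protein-precipitated with 40 μl cold acetonitrile and quantified by ESI LC/MS/MS. Noncompartmental analysis; AUC to last observable concentration by linear-log interpolation.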

p-Erk [4] = test: p-Erk in GBM39 cells; format: cell-based, human; conditions: 4μM
[5] = tested on: 40S ribosomal protein S6 [rpS6] phosphorylation; test: Western blot of phosphorylated rpS6 in U87 cells; format: cell-based, human; conditions: 6.3 μM, 1 h, mean ± S.D.
In short: as §2

p-Akt = p-Akt in U87 cells by western blot / MSD assay; format: cell-based, human; conditions: 6.3 μM
In short: as §1

p-mTOR [S2481 and 2448] = test: Immunoblot of p-mTOR in U87 cells; format: cell-based, human; conditions: 6.3 μM ON123300 alone or with 13.3 μM GFN, 1 h
In short: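 U87 cells were treated 1 h with 6.3 μM test compound, 13.3 μM EGFR inhibitor or both. Lysis buffer held PMSF plus phosphatase and protease inhibitors; lysates were sonicated and spun at 21,000 × g. 20 μg protein per lane went on SDS-PAGE and PVDF, blocked in 5% milk. Primary antibody was 1 h at room temperature or overnight at 4°C. Bands quantified densitometrically as percentages; mean ± S.D. of three experiments.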

Rb S780 phosphorylation = test: Western blot of phosphorylated Rb S780 in U87 cells; format: cell-based, human; conditions: 6.3 μM, 1 h, mean ± S.D.
In short: as §2

[6] = tested on: panel of 11 glioma models including a patient-derived model [GBM10]; test: SRB cytotoxicity assay, panel of glioma models; format: cell-based, human; conditions: compared with U87 cells; Fig. S1
ABC transporters = conditions: based on previous studies; cited from earlier work
VEGFR3 = VEGFR3 (Homo sapiens, UniProt P35916); test: Biochemical kinase screen
VEGFR3, sequence (P35916 25-1363): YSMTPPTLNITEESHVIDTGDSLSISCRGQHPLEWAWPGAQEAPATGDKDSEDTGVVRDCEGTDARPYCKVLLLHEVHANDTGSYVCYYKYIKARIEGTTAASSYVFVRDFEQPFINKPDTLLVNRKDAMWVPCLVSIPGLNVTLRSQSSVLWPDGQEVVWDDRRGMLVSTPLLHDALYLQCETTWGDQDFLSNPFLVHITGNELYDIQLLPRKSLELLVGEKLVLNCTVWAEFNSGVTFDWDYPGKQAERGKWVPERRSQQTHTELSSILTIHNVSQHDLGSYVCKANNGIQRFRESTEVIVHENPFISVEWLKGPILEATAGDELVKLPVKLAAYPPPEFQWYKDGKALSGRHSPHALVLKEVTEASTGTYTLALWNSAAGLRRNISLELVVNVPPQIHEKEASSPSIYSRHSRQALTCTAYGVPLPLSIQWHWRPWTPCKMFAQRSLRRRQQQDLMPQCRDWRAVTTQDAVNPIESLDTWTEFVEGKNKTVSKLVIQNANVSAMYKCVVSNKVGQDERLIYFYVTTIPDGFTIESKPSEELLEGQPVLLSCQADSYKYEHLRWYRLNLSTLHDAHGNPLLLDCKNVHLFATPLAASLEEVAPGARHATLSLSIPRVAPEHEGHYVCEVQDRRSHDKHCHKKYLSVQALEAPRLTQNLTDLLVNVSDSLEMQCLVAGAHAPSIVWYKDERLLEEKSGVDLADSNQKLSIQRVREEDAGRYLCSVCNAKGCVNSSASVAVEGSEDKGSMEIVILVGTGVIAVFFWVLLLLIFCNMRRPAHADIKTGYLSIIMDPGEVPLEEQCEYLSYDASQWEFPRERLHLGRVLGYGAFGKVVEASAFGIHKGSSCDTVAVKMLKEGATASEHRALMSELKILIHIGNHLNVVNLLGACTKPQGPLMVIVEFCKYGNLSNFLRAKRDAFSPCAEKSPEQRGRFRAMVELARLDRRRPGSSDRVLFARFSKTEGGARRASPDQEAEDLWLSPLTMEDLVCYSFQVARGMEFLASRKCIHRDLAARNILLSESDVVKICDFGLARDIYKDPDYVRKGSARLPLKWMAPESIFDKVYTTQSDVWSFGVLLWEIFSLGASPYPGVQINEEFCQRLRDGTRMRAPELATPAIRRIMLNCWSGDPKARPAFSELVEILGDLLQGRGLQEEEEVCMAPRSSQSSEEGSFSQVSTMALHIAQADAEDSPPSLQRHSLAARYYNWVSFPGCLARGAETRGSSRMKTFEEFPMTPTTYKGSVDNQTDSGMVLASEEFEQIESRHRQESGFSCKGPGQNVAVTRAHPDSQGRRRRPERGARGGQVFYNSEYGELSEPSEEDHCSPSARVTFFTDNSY

[7] = tested on: p-Erk in intracerebral U87 brain tumors; test: In vivo pharmacodynamics: p-Erk in brain tumor; set-up: species or system mouse
In short: as §3

[8] = plasma, 5 mg/kg, ON123300 5 mg/kg IV
[9] = plasma, 25 mg/kg, ON123300 25 mg/kg IV

## CN1CCN(c2ccc(Nc3ncc4cc(C#N)c(=O)n(C5CCCC5)c4n3)cc2)CC1 [ON123300]
U87 cells
  apoptotic cell death (Annexin V staining): induced cell death by apoptosis in a dose-dependent manner
p-Erk [1]; 6.3 μM, 1 h, western blot, mean ± S.D.
  p-Erk relative to control: 120 % ± 6.9
p-Erk [1]; 6.3 μM, over 6 h
  p-Erk elevation relative to pre-treatment: about 2 fold
p-Erk [1]; 1 h, western blot and MSD
  concentration giving 100% increase in p-Erk compared to vehicle: about 7 μM
P70S6K phosphorylation
  phosphorylation of P70S6K relative to control: 31.8 %± 2.1
[2]; IV
  change in p-Akt ABEC from 5 mg/kg to 25 mg/kg: 5 fold
[2]; ON123300 5 mg/kg IV
  ABEC p-Akt: 63.2 %_h
  p-Akt nadir, of control: 73%
[2]; ON123300 25 mg/kg IV
  ABEC p-Akt: 304.9 %_h
  p-Akt nadir, of control: 60%
[2]; ON123300 25 mg/kg IV 1 h after oral 200 mg/kg GFN
  ABEC p-Akt: 765.0 %_h
[2]; ON123300 25 mg/kg IV plus oral 200 mg/kg GFN
  ABEC p-Akt: 765 %-h
[2]; ON123300 25 mg/kg IV plus oral 200 mg/kg GFN, at 4 h after the ON123300 dose
  p-Akt nadir: about 30%
[2]; ON123300 25 mg/kg IV, 10 h
  p-Akt level at 10 h: ~60%
Akt
  direct inhibition of Akt: did not directly inhibit
p-C-Raf S259
  p-C-Raf S259 expression: partially decreased
[3]; brain tumor, 5 mg/kg, AUCbt, ON123300 5 mg/kg IV
  AUC: 6890 ng·h/mL
[3]; brain tumor, 5 mg/kg, ON123300 5 mg/kg IV
  Kp: 5.7
[3]; brain tumor, 25 mg/kg, AUCbt, brain tumor, ON123300 25 mg/kg IV 1 h after oral 200 mg/kg GFN
  AUC: 49400 ng·h/mL
[3]; brain tumor, 25 mg/kg, AUCbt, ON123300 25 mg/kg IV
  AUC: 63200 ng·h/mL
[3]; brain tumor, 25 mg/kg, ON123300 25 mg/kg IV
  Kp: 15
[3]; brain tumor, 25 mg/kg, Tmax brain tumor, ON123300 25 mg/kg IV
  Tmax: 1 h
[3]; brain, 5 mg/kg, AUCb, ON123300 5 mg/kg IV
  AUC: 3120 ng·h/mL
[3]; brain, 25 mg/kg, AUCb, ON123300 25 mg/kg IV
  AUC: 11700 ng·h/mL
[3]; brain, 25 mg/kg, Tmax brain, ON123300 25 mg/kg IV
  Tmax: 0.083 h
[3]; plasma, 5 mg/kg, AUCp, ON123300 5 mg/kg IV
  AUC: 1210 ng·h/mL
[3]; [8]
  clearance: 69.1 mL/min/kg
  half-life: 1.5 h
[3]; plasma, 5 mg/kg, plasma, ON123300 5 mg/kg IV
  Vd: 3.6 L/kg
[3]; plasma, 25 mg/kg, AUCp, ON123300 25 mg/kg IV
  AUC: 4220 ng·h/mL
[3]; [9]
  clearance: 98.7 mL/min/kg
  half-life: 1.5 h
[3]; plasma, 25 mg/kg, plasma, ON123300 25 mg/kg IV
  Vd: 10.2 L/kg
[3]; ON123300 25 mg/kg IV, oral 200 mg/kg GFN
  reduction in the total clearance of ON123300 in the presence of GFN: 33%
[3]; brain tumor, ON123300 5 mg/kg IV
  Cmax brain tumor: 6493 ng/mL
[3]; brain tumor, ON123300 25 mg/kg IV
  Cmax brain tumor: 27250 ng/mL
[3]; brain tumor, ON123300 25 mg/kg IV 1 h after oral 200 mg/kg GFN
  Cmax brain tumor: 20900 ng/mL
[3]; brain, ON123300 5 mg/kg IV
  peak concentration in brain: 5735 ng/g
[3]; brain, ON123300 25 mg/kg IV
  peak concentration in brain: 12432 ng/g
  Cmax brain: 12432.5 ng/mL
[3]; brain, ON123300 25 mg/kg IV 1 h after oral 200 mg/kg GFN
  Cmax brain: 16300 ng/mL
[3]; plasma, IV
  increase in AUCp from 5 mg/kg to 25 mg/kg: 3.5 fold
p-Erk [4]
  peak p-Erk activation relative to the control: 174%
[5]
  phosphorylation of rpS6 relative to control: 60.5% ± 1.0
p-Akt
  time of p-Akt nadir: 30 min
p-Akt; 1 h, western blot, mean ± S.D.
  phosphorylation of Akt relative to control: 40.1% ± 5.7
p-mTOR [S2481 and 2448]
  expression of p-mTOR S2448: 86% ± 3.1
  expression of p-mTOR S2481: 102% ± 5.2
Rb S780 phosphorylation
  phosphorylation of Rb S780 relative to control: 54.5% ± 6.3
[6]
  inhibition of cell proliferation in a panel of 11 glioma models: quite comparable to that observed to U87 cells
ABC transporters
  substrate for the ABC transporters: unlikely to be a substrate
VEGFR3
  inhibitory action against VEGFR3: appreciable inhibitory action
[7]; ON123300 5 mg/kg IV, 5 min
  p-Erk spike at 5 min: 159%
[7]; ON123300 25 mg/kg IV
  p-Erk maximum relative to baseline: 161%
[7]; ON123300 25 mg/kg IV plus oral 200 mg/kg GFN, 17 h following the ON123300 dose
  p-Erk, of control, at 17 h: 80%
[7]; ON123300 25 mg/kg IV plus oral 200 mg/kg GFN, at 5 min
  p-Erk peak activation: 120%
[7]; ON123300 25 mg/kg IV plus oral 200 mg/kg GFN, below the baseline
  ABEC p-Erk: 273.9 %-h
[7]; ON123300 25 mg/kg IV, ABEC above the baseline
  ABEC p-Erk: 144.1^# %_h
[7]; ON123300 25 mg/kg IV, above the baseline
  ABEC p-Erk: 144 %-h
